# The list is not random: actives were taken first. Their share in the collection is about 1.9%.
# CHRM4 agonist: agonists of human muscarinic M4 receptor (CHRM4); P08173; 360,000 tested, 0.14% active; CHO-K1 hM4/Gqi5, Fluo-8 calcium fluorescence; vehicle 0%, full acetylcholine response 100%; activation, % at 3 µM; AID 624127;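 active = activation above the run mean over all test wells plus 3 SD, cut at about 32% in these data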;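 note: peak over basal fluorescence ratio per well then scaled between controls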
# Target sequence (P08173 whole entry, looked up): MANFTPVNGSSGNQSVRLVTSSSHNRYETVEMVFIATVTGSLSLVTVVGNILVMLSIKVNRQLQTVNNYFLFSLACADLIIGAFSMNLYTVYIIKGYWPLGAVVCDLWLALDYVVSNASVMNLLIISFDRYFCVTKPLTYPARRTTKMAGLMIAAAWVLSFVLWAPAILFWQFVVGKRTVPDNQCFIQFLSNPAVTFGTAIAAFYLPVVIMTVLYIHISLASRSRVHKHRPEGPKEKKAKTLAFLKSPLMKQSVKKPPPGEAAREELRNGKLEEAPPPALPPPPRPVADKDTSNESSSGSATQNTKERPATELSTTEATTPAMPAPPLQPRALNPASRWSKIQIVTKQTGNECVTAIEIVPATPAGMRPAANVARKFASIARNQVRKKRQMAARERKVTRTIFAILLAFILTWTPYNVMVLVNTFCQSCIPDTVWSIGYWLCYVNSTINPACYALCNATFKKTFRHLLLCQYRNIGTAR
# CHRM5 antagonist: antagonists of human muscarinic M5 receptor (CHRM5) | inhibition, % at 3 µM | P08912 | CHO-hM5 cells, Fluo-8 calcium fluorescence, ACh EC80 | 360,000 tested, 0.59% active;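 active = inhibition above a per-plate cutoff, the mean of that plate's test compounds plus 3 SD, cut at about 27% in these data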
# CHRM5 agonist: CHRM5 agonism in calcium assay | P08912 | CHO-K1 hM5 cells, Fluo-8 calcium fluorescence; 0% DMSO wells, 100% maximal acetylcholine response | activation, % at 3 µM | 360,000 tested, 0.19% active | AID 624037;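 active = activation above the run's mean over test compounds plus 3 SD, cut at about 23% in these data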;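 note: signal is peak over basal fluorescence ratio across the kinetic read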
# M4 antag: antagonists of human muscarinic M4 receptor (CHRM4); inhibition, % at 3 µM; 360,000 tested, 0.73% active; P08173; AID 624125; CHO-hM4 cells, ACh EC80, Fluo-8 calcium fluorescence;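 active = inhibition above its plate's cutoff, the mean inhibition of sample wells plus 3 SD, cut at about 27% in these data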
# M4 PAM: potentiates acetylcholine response at human M4 receptor | 360,000 tested, 0.4% active | AID 624126 | P08173 | activation, % at 3 µM | CHO-K1 hM4/Gqi5, Fluo-8 calcium fluorescence, ACh EC20; 0% = ACh EC20, 100% = maximal ACh;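 active = activation above its plate's cutoff, the mean activation of sample wells plus 3 SD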
# CHRM5 PAM: potentiates acetylcholine response at human M5 receptor; P08912; CHO-K1 hM5, Fluo-8 calcium, ACh EC20 PAM; 0% = ACh EC20, 100% = ACh EC100; activation, % at 3 µM; 360,000 tested, 0.3% active;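 active = activation above the run cutoff, the mean activation of all test compounds plus 3 SD, cut at about 18% in these data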
#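 System: CHO-K1 hM5 cells. Reagent: acetylcholine, EC20 level. Compound dosing: single dose, 3 µM nominal final test concentration. Timing: Post-acetylcholine fluorescence recording 140 s. Detection: Fluo-8 calcium fluorescence. Read-out: % activation, ACh-normalized. Benchmarks: ACh EC20 and EC100 wells. Repeats: singlicate, one well per test compound.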
# Numbers stand for hits; – = inactive.
SMILES,CHRM4 agonist,CHRM5 antagonist,CHRM5 agonist,M4 antag,M4 PAM,CHRM5 PAM
Cc1ccc2nc(C(C)(C)C)c(Cc3cccc(Cl)c3)n2c1,–,–,–,27,–,–
COc1cc(Cl)ccc1OCc1cc(C(=O)N2CCCC(OC)C2)no1 (stereo not drawn),–,29,–,–,–,–
CN(C)c1ccc(NC(=O)CN2CCC(NC(=O)C3CCCCC3)CC2)cc1,–,–,–,–,–,–
COc1ccc(CN(C)C(=O)c2cc(-c3ccc(OC)c(OC)c3)nc3ccccc23)c(OC)c1,–,–,–,27,–,–
CCCCCCCCCCC[N+](C)(C)CC/C=C1/c2ccccc2Sc2ccc(Cl)cc21,–,82.2,–,52.2,–,–
COc1ccc(CN2CCC(C(=O)c3cccc(Cl)c3)CC2)cc1,–,–,–,–,–,–
COc1ccc(Cl)cc1NC(=O)C(OC)c1ccccc1 (stereo not drawn),–,–,–,–,–,–
Cc1ccc(-c2nnc(CSc3nnc(C)s3)o2)cc1,–,–,–,–,–,19
COc1ccc(-c2csc(N(CCCN(C)C)C(=O)c3cccs3)n2)cc1,–,38,–,–,–,–
COc1ccc(NC(=O)CCc2nc3ccccc3[nH]2)cc1,–,–,–,–,–,–
CCN(C(=O)c1cccs1)c1nc(-c2ccc(OC)cc2)cs1,–,–,–,–,–,–
COc1ccc(C2=Nn3c(nnc3-c3ccccc3F)SC2)cc1OC1CCCC1,–,–,–,28.7,–,–
CN(C)CCNc1nc(-c2ccccc2F)c2sccc2n1,–,40.1,–,–,–,–
O=C(CCl)N(c1ccc(Cl)cc1)c1c[nH]c2ccccc12,–,–,–,35,–,–
CC(=O)Nc1c(Cl)cnn(-c2ccccc2)c1=O,–,–,–,–,–,22
N#C/C(=N\Nc1ccc(S(=O)(=O)N2CCc3ccccc32)cc1)C(N)=S,–,–,–,–,–,–
COc1ccc(NS(=O)(=O)c2ccc(C(=O)N(C)Cc3ccc(C)o3)cc2)cc1,–,–,27.5,–,–,–
O=C(O)c1cccc(OCCN2CCCC2=O)c1,–,–,–,–,–,–
CC(C)CNC(=O)c1ccc(C2SCC(=O)N2Cc2ccccc2)cc1 (stereo not drawn),–,–,–,46.7,–,–
CC(=O)N1CC(=O)N=C1SCC(=O)Nc1nc(C)c(-c2ccccc2)s1,–,–,–,–,–,–
NNC(=O)c1cc(C23CC4CC(CC(C4)C2)C3)[nH]n1,–,–,–,–,–,–
CCOC(=O)C1CCN(S(=O)(=O)c2ccc3c(c2)CCN3C(C)=O)CC1,–,32,–,–,–,–
Cc1oc2nc(SCC(=O)N3CCCCC3)nc(N)c2c1C,–,–,–,–,20,–
CCc1ccc2oc(=O)cc(CN3CCN(Cc4ccccc4)CC3)c2c1,–,–,–,65,–,–
CC(O)(C#CCN1CCCC1)c1ccccc1 (stereo not drawn),–,–,–,–,–,–
SMILES,CHRM4 agonist,CHRM5 antagonist,CHRM5 agonist,M4 antag,M4 PAM,CHRM5 PAM
Cc1ccc(S(=O)(=O)N2c3ccccc3OCC2C(C)(C)C)cc1 (stereo not drawn),–,–,–,–,–,21
Cn1c(=O)c2[nH]c(CCCCCCCCc3nc4ccccc4[nH]3)nc2n(C)c1=O,–,–,–,29.9,–,–
COCCN1CCC(CNCc2c(C(=O)N3CCCCC3)nc3c(C)cccn23)C1 (stereo not drawn),–,–,–,–,–,23
Cc1cc(C)c(OCC(=O)Nc2cccc(NC(=O)c3ccco3)c2)c(Br)c1,–,–,–,–,–,–
Nc1nc(N)c2c(ccc3c2ccn3Cc2cccc([N+](=O)[O-])c2)n1,–,–,–,–,–,–
COc1ccc(OC)c(-c2nnc3n2N=C(c2ccc(OC(F)F)c(OCC4CC4)c2)CS3)c1,–,–,–,27.6,–,–
CCOc1ccc(NS(=O)(=O)c2ccc(C(=O)N3CCCC(C)C3)cc2)cc1 (stereo not drawn),36,–,36,–,–,–
Cc1cccc(C)c1NC(=O)CNCC(=O)Nc1c(C)cccc1C,–,–,–,–,–,–
COC(=O)c1ccc(/C(O)=C(\C#N)c2nc3ccccc3s2)cc1,–,–,–,–,–,–
COc1cccc(CNC(=O)CCN2C(=O)[C@@H]3Cc4ccccc4CN3C2=O)c1,–,–,–,–,20,–
CCN(CCn1cccn1)C(=O)c1ccc(OC2CCN(C(=O)COC)CC2)cc1,–,–,–,–,–,–
CC(=O)n1cc([C@H]2C=C(C(N)=O)O[C@@H](OCc3ccc(CO)cc3)C2)c2ccccc21,34,–,29,–,–,–
Oc1ccc(C[C@@H]2CNCCN2CCc2cc(C(F)(F)F)cc(C(F)(F)F)c2)cc1,–,–,–,–,24.9,–
Cc1ccc(S(=O)(=O)NCCC(=O)NC2CC2)cc1,–,–,–,–,–,–
CCCCCCn1c(=O)[nH]c2nc3cc(N)c(C)cc3nc2c1=O,37,37,104,–,–,–
O=C(N/C(=C/c1ccc(F)cc1)C(=O)N1CCCCC1)c1ccco1,–,–,–,–,–,–
O=C(CC1(O)CCCCC1)OC1CCCC1,–,–,–,–,–,–
COc1cc(/C=C2/NC(=O)NC2=O)cc(Br)c1OCc1ccc(C(=O)O)cc1,–,–,–,–,–,–
CN(C(=O)COC(=O)CNC(=O)c1ccccc1F)C1CCCCC1,–,–,–,–,23,–
Cc1cccc2c1N(CCOc1ccc(C(C)(C)C)cc1)C(=O)C2=O,–,–,27,–,–,–
Cc1ccc(C)c(NC(=O)C(c2ccccc2)N2CCN(CC(=O)N3CCOCC3)CC2)c1 (stereo not drawn),–,–,–,–,–,–
COc1ccccc1C(CNC(=O)c1cccc(S(=O)(=O)Nc2ccc(C)cc2)c1)N1CCCC1 (stereo not drawn),–,27.5,–,–,–,–
Cn1ccnc1COc1ccc(/C=N/O)cc1,–,–,–,–,–,–
CCOC(=O)c1ccc(S(=O)(=O)Nc2cc(S(=O)(=O)Nc3ccc(OC)cc3)ccc2O)cc1,–,–,–,–,–,18

# Bioassay records (PubChem)
